# Results published in ChEMBL document CHEMBL4715714, “Design, synthesis and biological evaluation of thiosemicarbazones, hydrazinobenzothiazoles and arylhydrazones as anticancer agents with a potential to overcome multidrug resistance” (Eur J Med Chem, 2016).
# The source made the active and inactive calls. The calls are words filed in the database; no cut-off is given here.
# Tests used:
# KB 3-1 = assay: Cytotoxicity against human KB-3-1 cells assessed as inhibition of cell proliferation incubated for 72 hrs by MTT assay; assay type: functional, cell-based; conditions: KB 3-1, 72 h
# How it was run: (§1)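 Cells were seeded (10000/well for A2780, 5000/well for MES-SA/Dx5 and KB-3-1/V1) and left to attach 12 h, then exposed to compound for 72 h. Medium was removed, and MTT (0.83 mg/mL) was added for 1 h at 37 °C. Cells were lysed in DMSO and absorbance read at 540 nm. Signal was corrected for unstained lysate background, normalized to untreated cells, and IC50 taken from a sigmoidal dose-response fit.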
# MES-SA [1] = assay: Cytotoxicity against human MES-SA cells transfected with mCherry fluorescent protein assessed as inhibition of cell proliferation incubated for 72 hrs by fluorescent assay; assay type: functional, cell-based
# How it was run: (§2)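 MES-SA and MES-SA/Dx5 cells were made to stably express mCherry by lentiviral transduction. Cells were seeded at 5000 (96-well) or 2500 (384-well) per well, allowed to attach 24 h, then treated with compound dilutions for 72 h. Viability was read as fluorescence, excitation 585 nm, emission 610 nm.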
# MES-SA/Dx5 [2] = assay: Cytotoxicity against human MES-SA/DX5 cells assessed as inhibition of cell proliferation incubated for 72 hrs by MTT assay; assay type: functional, cell-based; conditions: for IC50: MES-SA/Dx5, 72 h; how it was run: as §1
# KB-V1 = assay: Cytotoxicity against human KB-V1 cells assessed as inhibition of cell proliferation incubated for 72 hrs by MTT assay; assay type: functional, cell-based; conditions: KB-V1, 72 h; how it was run: as §1
# MES-SA [3] = assay: Cytotoxicity against human MES-SA cells assessed as inhibition of cell proliferation incubated for 72 hrs by MTT assay; assay type: functional, cell-based; how it was run: as §1
# MES-SA/Dx5 [4] = assay: Cytotoxicity against human MES-SA/DX5 cells transfected with mCherry fluorescent protein assessed as inhibition of cell proliferation incubated for 72 hrs by fluorescent assay; assay type: functional, cell-based; how it was run: as §2
# A2780 = assay: Cytotoxicity against human A2780 cells assessed as inhibition of cell proliferation incubated for 72 hrs by MTT assay; assay type: functional, cell-based; conditions: A2780, 72 h; how it was run: as §1
# [5] = Cytotoxicity against human A2780adr cells assessed as inhibition of cell proliferation incubated for 72 hrs by MTT assay; assay type: functional, cell-based; conditions: A2780 ADR; how it was run: as §1
# [6] = Selectivity ratio of IC50 for human MES-SA cells to IC50 for human MES-SA/DX5 cells incubated for 72 hrs by MTT assay; assay type: functional
# How it was run: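 The selectivity ratio is the IC50 in P-gp-negative parental cells divided by the IC50 in the P-gp-positive resistant partner.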
# [7] = Homo sapiens, MES-SA, 72 h, read-out: IC50
# [8] = Homo sapiens, MES-SA/Dx5, 72 h, read-out: IC50
# [9] = Homo sapiens, MES-SA, 72 h, read-out: pIC50 (converted)
# [10] = Homo sapiens, MES-SA/Dx5, 72 h, read-out: pIC50 (converted)
SMILES,IC50 (MES-SA [1]; [7]),IC50 (MES-SA/Dx5 [4]; [8]),IC50 (MES-SA [1]; [9]),IC50 (MES-SA/Dx5 [4]; [10]),other results
CCc1ccc(/C=N/NC(=S)Nc2ccc([N+](=O)[O-])cc2)nc1,10500 nM,11000 nM,,,IC50 (KB 3-1; read-out: IC50): 8.03 µM; IC50 (KB 3-1; read-out: pIC50 (converted)): 7.94 µM; IC50 (MES-SA/Dx5 [2]; read-out: IC50): 8020 nM; IC50 (MES-SA/Dx5 [2]; read-out: pIC50 (converted)): 8130 nM; IC50 (KB-V1; read-out: IC50): 8.93 µM; IC50 (KB-V1; read-out: pIC50 (converted)): 8.91 µM; IC50 (MES-SA [3]; read-out: IC50): 10900 nM; IC50 (MES-SA [3]; read-out: pIC50 (converted)): 10700 nM
C(=N\Nc1ccccn1)/c1ccc2ccccc2n1,820 nM,430 nM,776 nM,427 nM,
C/C(=N\NC(=S)Nc1ccccc1)c1ccccn1,,,,,pIC50 (MES-SA [1]): inactive; pIC50 (MES-SA/Dx5 [4]): inactive
O=[N+]([O-])c1ccc(NC(=S)N/N=C/c2ccccn2)cc1,2740 nM,2740 nM,2690 nM,2750 nM,IC50 (A2780; read-out: IC50): 670 nM; IC50 (A2780; read-out: pIC50 (converted)): 617 nM; IC50 (KB 3-1; read-out: IC50): 1.05 µM; IC50 (KB 3-1; read-out: pIC50 (converted)): 1.02 µM; IC50 (MES-SA/Dx5 [2]; read-out: IC50): 1830 nM; IC50 (MES-SA/Dx5 [2]; read-out: pIC50 (converted)): 1780 nM; IC50 (KB-V1; read-out: IC50): 1.99 µM; IC50 (KB-V1; read-out: pIC50 (converted)): 1.78 µM; IC50 (MES-SA [3]; read-out: IC50): 2700 nM; IC50 (MES-SA [3]; read-out: pIC50 (converted)): 2570 nM; IC50 ([5]; read-out: IC50): 1370 nM; IC50 ([5]; read-out: pIC50 (converted)): 1350 nM
C/C(=N\NC(=S)Nc1ccccc1C)c1ccccn1,30 nM,92 nM,29.5 nM,87.1 nM,
C/C(=N\NC(=S)Nc1ccc(C)cc1)c1ccccc1O,10900 nM,3460 nM,9770 nM,4370 nM,
COc1ccccc1/C=N/Nc1nc2ccccc2s1,,,,,pIC50 (MES-SA [1]): inactive; IC50 (MES-SA [1]; mes-sa): Not Active; pIC50 (MES-SA/Dx5 [4]): inactive; IC50 (MES-SA/Dx5 [4]; mes-sa/dx5): Not Active
O=[N+]([O-])c1ccc(O)c(/C=N/Nc2nc3ccccc3s2)c1,4070 nM,1990 nM,3800 nM,1860 nM,
C(=N\Nc1nc2ccccc2s1)/c1ccccn1,2700 nM,3360 nM,2690 nM,3090 nM,IC50 (A2780; read-out: IC50): 590 nM; IC50 (A2780; read-out: pIC50 (converted)): 575 nM; IC50 (KB 3-1; read-out: IC50): 0.65 µM; IC50 (KB 3-1; read-out: pIC50 (converted)): 0.646 µM; IC50 (MES-SA/Dx5 [2]; read-out: IC50): 1020 nM; IC50 (MES-SA/Dx5 [2]; read-out: pIC50 (converted)): 1000 nM; IC50 (KB-V1; read-out: IC50): 0.84 µM; IC50 (KB-V1; read-out: pIC50 (converted)): 0.813 µM; IC50 (MES-SA [3]; read-out: IC50): 1420 nM; IC50 (MES-SA [3]; read-out: pIC50 (converted)): 1410 nM; IC50 ([5]; read-out: IC50): 450 nM; IC50 ([5]; read-out: pIC50 (converted)): 447 nM; Ratio IC50 [6]: 1.41
C/C(=N\NC(=S)Nc1ccccc1C(F)(F)F)c1ccccn1,33 nM,161 nM,32.4 nM,141 nM,
COc1ccc(NC(=S)N/N=C/c2cccc(C)n2)cc1,4720 nM,4220 nM,4680 nM,4170 nM,
CCc1ccc(/C=N/NC(=S)Nc2ccc(OC)cc2)nc1,96 nM,56 nM,,,IC50 (MES-SA/Dx5 [2]; read-out: IC50): 72 nM; IC50 (MES-SA/Dx5 [2]; read-out: pIC50 (converted)): 63.1 nM; IC50 (MES-SA [3]; read-out: IC50): 420 nM; IC50 (MES-SA [3]; read-out: pIC50 (converted)): 417 nM
COc1ccc(NC(=S)N/N=C(\C)c2ccccc2N)cc1,18500 nM,17700 nM,,,IC50 (A2780; read-out: IC50): 4350 nM; IC50 (A2780; read-out: pIC50 (converted)): 4270 nM; IC50 (KB 3-1; read-out: IC50): 20.6 µM; IC50 (KB 3-1; read-out: pIC50 (converted)): 20.4 µM; IC50 (MES-SA/Dx5 [2]; read-out: IC50): 8020 nM; IC50 (MES-SA/Dx5 [2]; read-out: pIC50 (converted)): 7940 nM; IC50 (KB-V1; read-out: IC50): 22.3 µM; IC50 (KB-V1; read-out: pIC50 (converted)): 22.4 µM; IC50 (MES-SA [3]; read-out: IC50): 10700 nM; IC50 (MES-SA [3]; read-out: pIC50 (converted)): 10500 nM; IC50 ([5]; read-out: IC50): 4870 nM; IC50 ([5]; read-out: pIC50 (converted)): 4900 nM
Oc1ccccc1/C=N/NC(=S)Nc1cccc(C(F)(F)F)c1,5070 nM,4080 nM,,,
O=[N+]([O-])c1ccc(O)c(/C=N/NC(=S)Nc2ccccc2C(F)(F)F)c1,21100 nM,13900 nM,,,
C/C(=N\Nc1ccccn1)c1cc(C)c2ccccc2n1,300 nM,290 nM,288 nM,295 nM,
C/C(=N\Nc1ccccn1)c1ccc2ccccc2n1,480 nM,380 nM,479 nM,347 nM,
FC(F)(F)c1cccc(NC(=S)N/N=C/c2ccccn2)c1,850 nM,720 nM,832 nM,692 nM,
Cc1cc(/C=N/Nc2ccccn2)nc2ccccc12,560 nM,400 nM,537 nM,398 nM,
O=[N+]([O-])c1ccc(O)c(/C=N/NC(=S)Nc2cccc(C(F)(F)F)c2)c1,16400 nM,11900 nM,,,
C/C(=N\Nc1ccccn1)c1ccccn1,102 nM,59 nM,77.6 nM,58.9 nM,
COc1cc(N/N=C/c2ccccn2)ncn1,2450 nM,2710 nM,2340 nM,2570 nM,IC50 (A2780; read-out: IC50): 1730 nM; IC50 (A2780; read-out: pIC50 (converted)): 1740 nM; IC50 (KB 3-1; read-out: IC50): 1.95 µM; IC50 (KB 3-1; read-out: pIC50 (converted)): 1.91 µM; IC50 (MES-SA/Dx5 [2]; read-out: IC50): 2490 nM; IC50 (KB-V1; read-out: IC50): 2.83 µM; IC50 (KB-V1; read-out: pIC50 (converted)): 2.82 µM; IC50 (MES-SA [3]; read-out: IC50): 2820 nM; IC50 ([5]; read-out: IC50): 1950 nM; IC50 ([5]; read-out: pIC50 (converted)): 1950 nM
COc1ccc(O)c(/C=N/Nc2nc3ccccc3s2)c1,14900 nM,11600 nM,13200 nM,9330 nM,
C/C(=N\NC(=S)Nc1cccc(C(F)(F)F)c1)c1ccccn1,9590 nM,11700 nM,9550 nM,11700 nM,
S=C(N/N=C/c1ccccn1)Nc1ccccc1,720 nM,580 nM,692 nM,562 nM,
FC(F)(F)c1ccccc1NC(=S)N/N=C/c1ccccn1,130 nM,160 nM,120 nM,138 nM,
C/C(=N\NC(=S)Nc1cccc(C)c1)c1ccccn1,32 nM,63 nM,31.6 nM,61.7 nM,
O=C1Nc2ccccc2/C1=N/Nc1nc2ccccc2s1,,,,,IC50 (MES-SA [1]; mes-sa): Not Active; pIC50 (MES-SA/Dx5 [2]): inactive; pIC50 (MES-SA [3]): inactive
COc1ccc(NC(=S)N/N=C/c2ccccc2O)cc1,2670 nM,1850 nM,,,IC50 (A2780; read-out: IC50): 5470 nM; IC50 (A2780; read-out: pIC50 (converted)): 5370 nM; IC50 (KB 3-1; read-out: IC50): 5.02 µM; IC50 (KB 3-1; read-out: pIC50 (converted)): 5.01 µM; IC50 (MES-SA/Dx5 [2]; read-out: IC50): 3500 nM; IC50 (MES-SA/Dx5 [2]; read-out: pIC50 (converted)): 3470 nM; IC50 (KB-V1; read-out: IC50): 4.87 µM; IC50 (KB-V1; read-out: pIC50 (converted)): 5.01 µM; IC50 (MES-SA [3]; read-out: IC50): 3910 nM; IC50 (MES-SA [3]; read-out: pIC50 (converted)): 3800 nM; IC50 ([5]; read-out: IC50): 6950 nM; IC50 ([5]; read-out: pIC50 (converted)): 6920 nM
